Results on 14 molecules are retold here after ChEMBL document CHEMBL3588846, “Aryl Pyrazoles as Potent Inhibitors of Arginine Methyltransferases: Identification of the First PRMT6 Tool Compound” (ACS Med Chem Lett, 2015).

Active and inactive are the calls of the source. The calls are words filed in the database; no cut-off is given here. A value given as a limit tells only on which side of the number the result lay.

For data set [1], the target named is T1, Protein arginine N-methyltransferase 6 (Homo sapiens, UniProt Q96LA8). Nature of the data set: Inhibition of FLAG and hexa-histidine tagged full-length human PRMT6 expressed in HEK293F cells pre-incubated for 30 mins before addition of a [3H]SAM and peptide mix. The data set is classed as cell-based.
For data set [2], the target named is Protein arginine N-methyltransferase 8 (Homo sapiens, UniProt Q9NR22). Nature of the data set: Inhibition of N-terminal GST tagged full-length human PRMT8 expressed in Escherichia coli (BL21(DE3) pre-incubated for 30 mins before addition of a [3H]SAM and peptide mix.
The subject of data set [3] is A-375. Put plainly: Effect on PRMT6 expression in human A375 cells transfected with his-tagged PRMT6 at 0.01 to 20 uM incubated for 48 hrs by Western blot method. The data set is classed as functional, cell-based. In a few lines:
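A375 cells were transfected with a PRMT6 expression construct, with empty vector as the control, and PRMT6 was overexpressed for 48 h. Compound exposure also lasted 48 h. PRMT6 protein levels were then checked in the treated cells.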
(In general: In western blotting, separated proteins are transferred to a membrane and probed.)

Data set [4] has as its target T1, Protein arginine N-methyltransferase 6. Put plainly: Inhibition of his-tagged PRMT6 (unknown origin) expressed in human A375 cells assessed as reduction in H3R2 methylation at 0.01 to 20 uM incubated for 48 hrs by Western blot method. It is filed as cell-based, A-375.
The target in data set [5] is T2, Protein arginine N-methyltransferase 1 (Homo sapiens, UniProt Q99873). Nature of the data set: Inhibition of PRMT1 in human A375 cells assessed as effect on monomethyl R*GG motif methylation at 0.01 to 20 uM incubated for 48 hrs by Western blot method. It is filed as cell-based, A-375.
The nature of data set [6]: Unbound fraction in Sprague-Dawley rat plasma at 1 uM at 37 degC by equilibrium dialysis and LC-MS/MS method. The data set is classed as ADME, cell-free. For orientation: Equilibrium dialysis compares concentrations on both sides of a semipermeable membrane.
A short description of data set [7]: Unbound fraction in human plasma at 1 uM at 37 degC by equilibrium dialysis and LC-MS/MS method. The data set is classed as ADME, cell-free.
Data set [8] in a line: Permeability of the compound at 10 uM at pH 7.4 by LC-MS/MS based PAMPA method. The data set is classed as physicochemical. As to conditions: read-out: permeability.
Data set [9] in a line: Oral bioavailability in rat. It is filed as ADME, organism-based. As to conditions: in vivo.
Data set [10] can be described thus: Clearance in Sprague-Dawley rat at 1 mg/kg, iv administered as single dose by LC-MS/MS method. The data set is classed as ADME, organism-based. As to conditions: in vivo.
Data set [11] can be described thus: Volume of distribution at steady state in Sprague-Dawley rat at 1 mg/kg, iv administered as single dose by LC-MS/MS method. The data set is classed as ADME, organism-based. As to conditions: in vivo, read-out: Vdss.
Data set [12] in a line: Terminal half life in Sprague-Dawley rat at 1 mg/kg, iv administered as single dose by LC-MS/MS method. It is filed as ADME, organism-based. As to conditions: in vivo, read-out: beta t1/2 (converted).
Data set [13] is described as follows: AUC (0 to t) in Sprague-Dawley rat at 1 mg/kg, iv administered as single dose by LC-MS/MS method. It is filed as ADME, organism-based. As to conditions: in vivo.
The nature of data set [14]: AUC (0 to infinity) in Sprague-Dawley rat at 1 mg/kg, iv administered as single dose by LC-MS/MS method. It is filed as ADME, organism-based. The arrangement: dose 1 mg/kg, route intravenous, time infinity. As to conditions: in vivo.
A short description of data set [15]: Terminal half life in Sprague-Dawley rat at 5 mg/kg, sc by LC-MS/MS method. It is filed as ADME, organism-based. As to conditions: in vivo, read-out: beta t1/2 (converted).
Data set [16] can be described thus: Tmax in Sprague-Dawley rat at 5 mg/kg, sc by LC-MS/MS method. The data set is classed as ADME, organism-based. As to conditions: in vivo.
Data set [17] in a line: Cmax in Sprague-Dawley rat at 5 mg/kg, sc by LC-MS/MS method. The data set is classed as ADME, organism-based. Details: dose 5 mg/kg, route subcutaneous. As to conditions: in vivo.
Data set [18] can be described thus: AUC (0 to t) in Sprague-Dawley rat at 5 mg/kg, sc by LC-MS/MS method. The data set is classed as ADME, organism-based. As to conditions: in vivo.
Data set [19] is described as follows: AUC (0 to infinity) in Sprague-Dawley rat at 5 mg/kg, sc by LC-MS/MS method. It is filed as ADME, organism-based. Details: dose 5 mg/kg, route subcutaneous, time infinity. As to conditions: in vivo.
The nature of data set [20]: Bioavailability in Sprague-Dawley rat at 5 mg/kg, sc by LC-MS/MS method. The data set is classed as ADME, organism-based. As to conditions: in vivo.
Data set [21] has as its system Rattus norvegicus. Nature of the data set: Time above biochemical PRMT6 IC50 in Sprague-Dawley rat at 5 mg/kg, sc by LC-MS/MS method.
Data set [22] has as its target T2, Protein arginine N-methyltransferase 1. Put plainly: Inhibition of N-terminal GST tagged full-length human PRMT1 expressed in high five insect cells pre-incubated for 30 mins before addition of a [3H]SAM and peptide mix.

Sequence of Protein arginine N-methyltransferase 8 (Q9NR22 whole entry): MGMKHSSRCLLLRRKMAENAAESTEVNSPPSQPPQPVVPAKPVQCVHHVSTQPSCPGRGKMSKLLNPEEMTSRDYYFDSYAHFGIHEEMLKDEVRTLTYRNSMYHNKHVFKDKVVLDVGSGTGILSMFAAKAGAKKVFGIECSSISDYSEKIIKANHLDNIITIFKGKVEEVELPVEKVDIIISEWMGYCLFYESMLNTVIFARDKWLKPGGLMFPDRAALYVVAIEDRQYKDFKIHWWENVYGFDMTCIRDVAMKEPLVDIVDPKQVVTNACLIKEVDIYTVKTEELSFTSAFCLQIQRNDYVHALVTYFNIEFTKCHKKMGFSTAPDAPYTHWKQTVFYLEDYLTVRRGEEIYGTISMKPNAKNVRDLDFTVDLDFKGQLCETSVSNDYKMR
T1 sequence (Q96LA8 whole entry): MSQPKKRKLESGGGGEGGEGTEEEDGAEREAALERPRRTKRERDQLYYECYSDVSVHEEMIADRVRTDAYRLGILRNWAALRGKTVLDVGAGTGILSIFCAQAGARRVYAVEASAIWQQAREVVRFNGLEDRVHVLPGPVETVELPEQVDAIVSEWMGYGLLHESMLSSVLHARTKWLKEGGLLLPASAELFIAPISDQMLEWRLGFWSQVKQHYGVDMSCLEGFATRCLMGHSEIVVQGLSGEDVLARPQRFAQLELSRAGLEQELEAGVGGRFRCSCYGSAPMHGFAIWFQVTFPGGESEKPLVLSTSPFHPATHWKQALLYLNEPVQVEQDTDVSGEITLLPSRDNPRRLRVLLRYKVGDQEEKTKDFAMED
T2 sequence (Q99873 whole entry): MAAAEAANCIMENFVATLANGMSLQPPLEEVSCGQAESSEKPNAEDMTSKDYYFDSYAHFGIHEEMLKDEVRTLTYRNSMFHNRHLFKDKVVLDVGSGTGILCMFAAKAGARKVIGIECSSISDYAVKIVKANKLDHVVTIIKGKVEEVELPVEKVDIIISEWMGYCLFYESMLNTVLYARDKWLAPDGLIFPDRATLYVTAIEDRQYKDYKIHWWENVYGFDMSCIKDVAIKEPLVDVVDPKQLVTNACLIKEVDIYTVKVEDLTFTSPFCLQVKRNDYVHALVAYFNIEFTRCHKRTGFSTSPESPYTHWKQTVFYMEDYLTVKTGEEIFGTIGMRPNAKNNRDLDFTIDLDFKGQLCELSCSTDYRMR

By IC50 is commonly meant the point on the concentration scale where inhibition reaches its midpoint. As for `CC(C)Oc1ccc(-c2[nH]ncc2CN(C)CCN)cc1Cl`, in data set [1], the midpoint of inhibition, the IC50, lay at 0.008 µM.

Molecule `CCOc1ccc(-c2[nH]ncc2CN(C)CCNC)cc1` yielded an IC50 in [1] of 0.025 µM.

Take `CNCCN(C)Cc1c[nH]nc1-c1ccc(OC(C)C)cc1`: in data set [1], inhibition was half-maximal at 0.011 µM (IC50).

`CNCCN(C)Cc1n[nH]cc1-c1ccc(Oc2cccc(C(=O)N(C)C)c2)cc1`: the IC50 in [1] was found to be 0.002 µM; in data set [2], 0.347 µM.

`CN(CCN)Cc1c[nH]nc1-c1ccc(OCCCN2CCOCC2)cc1` came in with an IC50 in data set [1] of 0.013 µM.

For the molecule `CC(C)Oc1c(Cl)cc(-c2c[nH]nc2CN(C)CCN)cc1C(F)(F)F`, the IC50 is 0.32 µM in data set [1] and 0.07 µM in data set [2].

A word on the fraction unbound: it is the share of the substance not bound to proteins or other matrix. A higher fraction unbound goes with weak binding. The term bioavailability denotes dose-corrected exposure relative to a reference, in per cent. Read a low bioavailability as poor availability. As usually defined, the clearance is a measure of how efficiently the substance is removed, as volume per time. A lower clearance goes with inefficient removal. The AUC(0-t) is exposure summed from dosing to a finite time, without extrapolation to infinity. A higher AUC(0-t) goes with high exposure. One may read the AUC(0-inf) as the area under the concentration-time curve extrapolated to infinity. Read a low AUC(0-inf) as less exposure. What is called Tmax is the time at which the peak concentration occurs. Broadly, the Cmax is the highest concentration seen after dosing. For `CNCCN(C)Cc1c[nH]nc1-c1ccc(O[C@H]2C[C@H](OCCC3CCOCC3)C2)cc1`, the result in data set [3] was inactive. Moreover, the values for the IC50 in data set [4] and in data set [5] were 0.637 µM and 7.1 µM, respectively. The fraction unbound at 1 µM in [6] was 0.51; in data set [7] it was 0.52. Moreover, the Papp at 10 µM in data set [8] was found to be 0.1 ×10⁻⁶ cm/s. The bioavailability in data set [9] is below 5%; in data set [20], 65.6%. Moreover, the clearance in data set [10] came out at 19.7 mL/min/kg. Besides, the Vd in data set [11] was found to be 11.1 L/kg. The half-life is 8.54 h in data set [12] and 9.19 h in data set [15]. Moreover, the figures for the AUC(0-t) in [13] and in [18] were 745 ng·h/mL and 2460 ng·h/mL, respectively. In addition, the AUC(0-inf) is 846 ng·h/mL in data set [14] and 2780 ng·h/mL in data set [19]. In data set [16], the Tmax turned out to be 0.444 h. For the same molecule, the concentration in data set [17] peaked (Cmax) at 844 ng/mL. Further, the Time in data set [21] is above 12 h.

For the molecule `CNCCN(C)Cc1c[nH]nc1-c1cc(OCCc2ccccc2)cc(C(F)(F)F)c1`, the IC50 amounted to 0.327 µM in data set [1] and 0.023 µM in data set [2].

As to `CNCCN(C)Cc1c[nH]nc1-c1cc(OC(CO)CC(C)C)cc(C(F)(F)F)c1` (stereo not drawn), the 50% inhibitory concentration (IC50) in [4] was above 20 µM.

For `CNCCN(C)Cc1n[nH]cc1-c1ccc(Oc2ccccc2C(=O)NC)cc1`, the values for the IC50 in [1] and in [2] were 0.005 µM and 0.065 µM, respectively.

As to `CNCCN(C)Cc1c[nH]nc1-c1cc(OCCC2CCCCC2)cc(C(F)(F)F)c1`, the figures for the IC50 in data set [1] and in data set [2] were 0.461 µM and 0.021 µM, respectively.

In [22], `CNCCN(C)Cc1cn[nH]c1-c1ccc(OC(CO)C(C)C)cc1` (stereo not drawn) gave an IC50 of 0.027 µM.

`CNCCN(C)Cc1c[nH]nc1-c1ccc(Oc2cccc(C(=O)N(C)C)c2)cc1`: the 50% inhibitory concentration (IC50) in data set [1] was 0.003 µM; in data set [2], 0.179 µM.

Take `CNCCN(C)Cc1cn[nH]c1-c1ccc(OC(C)C)c(Cl)c1`: the IC50 in data set [1] stood at 0.01 µM.
